Experimental data: ChEMBL document CHEMBL1255379, “Evaluation of Etest method for determining isavuconazole MICs against Cryptococcus gattii and Cryptococcus neoformans” (2008)
Converted amounts (≈) assume the structure as drawn.

Key:
Cryptococcus neoformans [1] = test: Antimicrobial activity against Cryptococcus neoformans by broth microdilution method; type: functional
Method in brief: (§1)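 CLSI M27-A2 broth microdilution in RPMI 1640 with L-glutamine, no bicarbonate, MOPS-buffered to pH 7.0. Isavuconazole stock in DMSO; final concentrations 0.015 to 8 μg/ml. Inoculum 0.5 × 10³ to 2.5 × 10³ cells/ml from subcultured isolates. Incubated at 35°C. MIC read at 48 and 72 h as 50% reduction in turbidity versus drug-free control. Candida krusei ATCC 6258 and C. parapsilosis ATCC 22019 served as quality controls.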

[2] = test system: Cryptococcus gattii species complex; test: Antimicrobial activity against Cryptococcus gattii by Etest method; type: functional, Cryptococcus bacillisporus
Method in brief: (§2)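 Isolates (clinical and environmental), maintained in sterile water or glycerol broth, subcultured at least twice on Sabouraud dextrose agar. Suspension adjusted to 0.5 McFarland and swabbed onto RPMI agar plates with 2% glucose; isavuconazole Etest strips applied. Incubated at 35°C, read at 48 and 72 h. MIC taken where prominent growth reduction meets the strip, raised to the next twofold level.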

Cryptococcus neoformans [3] = test: Antimicrobial activity against Cryptococcus neoformans by Etest method; type: functional; method in brief: as §2
[4] = test system: Cryptococcus gattii species complex; test: Antimicrobial activity against Cryptococcus gattii by broth microdilution method; type: functional, Cryptococcus bacillisporus; method in brief: as §1

- MIC (Cryptococcus neoformans [1]): ≤ 0.015 µg/mL
- MIC50 (Cryptococcus neoformans [1]): ≤ 0.015 µg/mL
- MIC90 (Cryptococcus neoformans [1]): 0.06 µg/mL (≈ 0.137 µM)
- MIC [2]: 0.003 µg/mL (≈ 0.00686 µM)
- MIC50 [2]: 0.032 µg/mL (≈ 0.0731 µM)
- MIC90 [2]: 0.125 µg/mL (≈ 0.286 µM)
- MIC (Cryptococcus neoformans [3]): 0.002 µg/mL (≈ 0.00457 µM)
- MIC50 (Cryptococcus neoformans [3]): 0.023 µg/mL (≈ 0.0526 µM)
- MIC90 (Cryptococcus neoformans [3]): 0.047 µg/mL (≈ 0.107 µM)
- MIC [4]: ≤ 0.015 µg/mL
- MIC50 [4]: 0.03 µg/mL (≈ 0.0686 µM)
- MIC90 [4]: 0.06 µg/mL (≈ 0.137 µM)
Structure (SMILES): C[C@@H](c1nc(-c2ccc(C#N)cc2)cs1)[C@](O)(Cn1cncn1)c1cc(F)ccc1F [ISAVUCONAZOLE]
